Most compounds without a hit are left out; they make up all but 11% or so of the library.
WT yeast gro inh: growth inhibition of WT strain, primary screen, mitochondrial fusion inhibitor project, WT and mutant strains, chemical genetic; mitochondrial fusion phenotypic screen; inhibition, % at 10 µM; 2.1% of 190,000 active; in the data active = inhibition above about 58%; tested in S. cerevisiae
Diaph inh CS: diaphorase inhibitors and chemical oxidizers, primary screen, counter-screen for diaphorase-coupled primary assays, biochemical, uHTS, resorufin fluorescence; diaphorase resazurin-to-resorufin fluorescence, NADH, 16 min; bacterial (C. kluyveri) enzyme, not human; inhibition, % at 20 µM; 0.69% of 190,000 active;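 active = primary screen inhibition at 20 µM above a set limit, cut at about 50% in these data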
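Test system: bacterial diaphorase enzyme (C. kluyveri); Quantity: 0.14 U/mL diaphorase, enzyme working solution; Times: reaction incubation of 16 min at room temperature; Measured by: fluorescence of resorufin formed from resazurin, Ex 544/Em 590 nm; Benchmarks: positive control minus NADH, DMSO neutral control.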
Diaph act CS: compounds boosting diaphorase resazurin reduction – biochemical, uHTS, resorufin fluorescence, counter-screen for diaphorase-coupled primary assays, primary screen. Diaphorase/resazurin coupled assay, 16 min; hits give high values; 1 = vehicle wells, 0 = NADH-free wells. activation factor at 20 µM. 0.005% of 190,000 active. AID 1229, 2008;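 active = diaphorase activity raised at least twofold by the compound at 20 µM; inactive = activation factor below 2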
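Test system: Clostridium kluyveri diaphorase, purified enzyme. Buffer or medium: 50 mM HEPES pH 7.4 buffer plus MgCl2 and Tween 20. Also added: 0.114 mM NADH and 0.1 mM resazurin, final amounts. Dosing: compound 20 µM once, DMSO 1%. Schedule: 16 min enzyme reaction, ambient temperature. Detection: fluorescence of resorufin, 544 nm excitation, 590 nm emission.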
Lmaj promast: Leishmania major promastigote growth inhibition, primary screen; Leishmania major promastigotes, resazurin fluorescence viability; inhibition, % at 10 µM; 9% of 200,000 active; AID 1063, 2008;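 also: promastigotes grown with compound for 44 hours at 28 °C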
G6PDH counter: L. mesenteroides G6PDH inhibitors, counter-screen for G6PDH-coupled screening assays, biochemical, Leuconostoc mesenteroides enzyme | 0.12% of 200,000 active | Purified L. mesenteroides G6PDH, diaphorase/resazurin coupled fluorescence, 45 min | inhibition, % at 5 µM | glucose-6-phosphate dehydrogenase [Leuconostoc mesenteroides] | AID 1020, 2008
Hits are given with their value; . = inactive. Rule as the data show it, unless noted: active = inhibition above about 50%; inactive = the rest.

SMILES	WT yeast gro inh	Diaph inh CS	Diaph act CS	Lmaj promast	G6PDH counter
CCc1ccc(N2C(=O)CN(Cc3cc(OC)c(OC)c(OC)c3)C2=S)cc1	.	.	.	.	.
COc1ccc(OC)c(CNCCNC(=O)c2ccco2)c1	.	.	.	.	.
O=S(=O)(c1ccc(OCC(O)CN2CCc3ccccc3C2)cc1)N1CCOCC1 (stereo not drawn)	.	.	.	62	.
O=C(NCCCn1ccnc1)Nc1cccc(Cl)c1	.	.	.	.	.
O=C(/C=C/c1ccc(F)cc1)N1CCN(c2ccccn2)CC1	.	.	.	.	.
O=c1c2nnn(Cc3ccccc3)c2ncn1-c1ccccc1	.	.	.	.	.
Cc1cccc(C)c1NC(=O)CN(C)C(=O)C(c1ccccc1)c1ccccc1	.	.	.	86	.
c1cc2c(cc1C1CCCN1)OCCCO2 (stereo not drawn)	.	.	.	.	.
Cc1sccc1/C=N/NC(=O)c1cccc2ccccc12	.	.	.	.	.
Cc1ccc(S(=O)(=O)N2CCOCC2)cc1C(=O)OCC(=O)N1c2ccccc2NC(=O)C1(C)C	.	.	.	.	.
CC1=CC(C)(C)N(S(=O)(=O)c2ccc(C)cc2)c2ccccc21	.	.	.	100	.
Cc1cc(C)cc(-n2c(N)c(C(=O)Nc3c(C)n(C)n(-c4ccccc4)c3=O)c3nc4ccccc4nc32)c1	.	.	.	76	.
Cc1ccc(C2CC(c3ccccc3)=NN2C(=S)Nc2ccccc2)o1 (stereo not drawn)	.	76	.	69	.
O=C(c1ccc2c3c(cccc13)CC2)C1CCCN(Cc2cccnc2)C1 (stereo not drawn)	.	.	.	96	.
COCCn1c(SCc2nc3ccccc3c(=O)[nH]2)nc2ccccc2c1=O	.	.	.	.	.
CCCC(=O)Nc1cc(OC)c(OC)cc1C(=O)O	.	.	.	.	.
CC(C)CN(CC(C)C)C(=O)Nc1ccccc1F	.	.	.	.	.
O=C(N=Nc1c(O)n(Cc2ccccc2)c2ccccc12)c1cc2ccccc2cc1O	69.8	.	.	.	.
COC(=O)COc1cccc(NC(=O)c2cccc(C)c2)c1	.	.	.	.	.
CCOc1ccc(Cl)cc1/C=N/NC(N)=O	.	.	.	.	.
CCN(C(=O)c1cn(C)c(=O)c2cc(OC)c(OC)cc12)c1cc(OC)ccc1OC	.	.	.	.	.
O=C(/C=C/c1ccc(F)cc1)N1CCCN(C(=O)/C=C/c2ccc(F)cc2)CC1	.	.	.	.	.
COc1ccc(Nc2ccc(N3C(=O)CCCC3=O)cc2[N+](=O)[O-])cc1OC	.	.	.	88.1	.
Cc1ccc(NC(=S)N2CCCC(c3nc4ccc(C)cc4[nH]3)C2)c(C)c1 (stereo not drawn)	.	.	.	62	.
CCCCn1c(=N)n(CC(=O)C(C)(C)C)c2ccccc21	.	.	.	.	.
SMILES	WT yeast gro inh	Diaph inh CS	Diaph act CS	Lmaj promast	G6PDH counter
CCOc1ccc(OCc2cccc(C(=O)Nc3ccc(CN4CCCCC4)cc3)c2)cc1	.	.	.	96	.
Cc1cccc(C)c1OCCOCCN1CCN(C)CC1	.	.	.	.	.
COc1cccc(-n2c(CN3CCN(c4ccc(C)cc4)C(C)C3)nc3ccc([N+](=O)[O-])cc3c2=O)c1 (stereo not drawn)	.	.	.	92	.
CC(C)(C)NC(=S)NC(=O)C12CCC3CC(CC(C3)C1)C2	73	.	.	.	.
C1CCC(n2nnnc2CN2CCN(C3CCCC3)CC2)CC1	.	.	.	89.6	.
CCCCN1C(=O)C2(NNc3ccccc3O2)c2ccccc21 (stereo not drawn)	.	.	.	96	.
O=C(CN1C2=NCCN2c2ccccc21)C12CC3CC(CC(C3)C1)C2	.	.	.	100.7	.
CCOC(=O)N1CCN(C(=O)CN(Cc2ccc(Cl)cc2)S(=O)(=O)c2ccc(C)cc2)CC1	.	.	.	92.9	.
Cc1cccn2c(=O)c3cc(C(=O)NCCN4CCOCC4)c(=N)n(CCc4ccccc4)c3nc12	.	.	.	66	.

Bioassay records: PubChem, several laboratories
